What was measured:
[1] = target: T1, Mineralocorticoid receptor (Rattus norvegicus, UniProt P22199); test: Antagonist activity at rat mineralocorticoid receptor-ligand binding domain expressed in AH109 yeast cells co expressing pGADT7-hSRC-1 by two hybrid assay; type: cell-based
T1 sequence (P22199 whole entry): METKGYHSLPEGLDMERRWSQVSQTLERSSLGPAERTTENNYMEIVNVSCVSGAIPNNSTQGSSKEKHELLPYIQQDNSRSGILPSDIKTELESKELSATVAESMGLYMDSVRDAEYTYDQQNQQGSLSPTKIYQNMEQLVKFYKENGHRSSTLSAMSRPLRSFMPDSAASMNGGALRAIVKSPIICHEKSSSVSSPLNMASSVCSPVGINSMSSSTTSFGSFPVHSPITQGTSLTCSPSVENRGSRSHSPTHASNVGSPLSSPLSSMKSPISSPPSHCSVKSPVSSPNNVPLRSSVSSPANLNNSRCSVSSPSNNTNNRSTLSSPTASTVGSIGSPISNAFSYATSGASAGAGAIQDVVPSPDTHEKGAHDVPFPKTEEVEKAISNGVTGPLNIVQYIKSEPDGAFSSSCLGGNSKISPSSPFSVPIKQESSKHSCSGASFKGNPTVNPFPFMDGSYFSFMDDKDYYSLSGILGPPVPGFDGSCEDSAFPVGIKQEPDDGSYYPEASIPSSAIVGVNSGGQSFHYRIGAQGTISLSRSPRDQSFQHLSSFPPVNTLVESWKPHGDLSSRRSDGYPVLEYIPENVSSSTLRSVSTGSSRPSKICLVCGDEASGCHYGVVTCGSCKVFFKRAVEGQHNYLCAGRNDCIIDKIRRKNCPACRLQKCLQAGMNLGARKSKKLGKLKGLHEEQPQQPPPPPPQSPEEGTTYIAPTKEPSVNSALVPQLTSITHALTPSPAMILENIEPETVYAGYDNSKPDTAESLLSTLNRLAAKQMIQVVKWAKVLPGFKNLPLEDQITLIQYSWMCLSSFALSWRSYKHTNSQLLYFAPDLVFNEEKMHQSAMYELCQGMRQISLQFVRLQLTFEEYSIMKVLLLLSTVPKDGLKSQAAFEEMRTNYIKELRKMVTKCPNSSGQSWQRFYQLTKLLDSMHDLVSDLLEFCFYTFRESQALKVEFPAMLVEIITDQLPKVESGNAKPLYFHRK
Procedure, shortened: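 Yeast two-hybrid read-out of corticosterone-stimulated interaction between the MR ligand-binding domain and the SRC1 coactivator. Antagonism of this interaction is expressed as IC50.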

[2] = target: T2, Progesterone receptor (Homo sapiens, UniProt P06401); test: Inhibition of progesterone receptor ligand binding domain expressed in HEK293T cells; type: cell-based, HEK-293T
T2 sequence (P06401 whole entry): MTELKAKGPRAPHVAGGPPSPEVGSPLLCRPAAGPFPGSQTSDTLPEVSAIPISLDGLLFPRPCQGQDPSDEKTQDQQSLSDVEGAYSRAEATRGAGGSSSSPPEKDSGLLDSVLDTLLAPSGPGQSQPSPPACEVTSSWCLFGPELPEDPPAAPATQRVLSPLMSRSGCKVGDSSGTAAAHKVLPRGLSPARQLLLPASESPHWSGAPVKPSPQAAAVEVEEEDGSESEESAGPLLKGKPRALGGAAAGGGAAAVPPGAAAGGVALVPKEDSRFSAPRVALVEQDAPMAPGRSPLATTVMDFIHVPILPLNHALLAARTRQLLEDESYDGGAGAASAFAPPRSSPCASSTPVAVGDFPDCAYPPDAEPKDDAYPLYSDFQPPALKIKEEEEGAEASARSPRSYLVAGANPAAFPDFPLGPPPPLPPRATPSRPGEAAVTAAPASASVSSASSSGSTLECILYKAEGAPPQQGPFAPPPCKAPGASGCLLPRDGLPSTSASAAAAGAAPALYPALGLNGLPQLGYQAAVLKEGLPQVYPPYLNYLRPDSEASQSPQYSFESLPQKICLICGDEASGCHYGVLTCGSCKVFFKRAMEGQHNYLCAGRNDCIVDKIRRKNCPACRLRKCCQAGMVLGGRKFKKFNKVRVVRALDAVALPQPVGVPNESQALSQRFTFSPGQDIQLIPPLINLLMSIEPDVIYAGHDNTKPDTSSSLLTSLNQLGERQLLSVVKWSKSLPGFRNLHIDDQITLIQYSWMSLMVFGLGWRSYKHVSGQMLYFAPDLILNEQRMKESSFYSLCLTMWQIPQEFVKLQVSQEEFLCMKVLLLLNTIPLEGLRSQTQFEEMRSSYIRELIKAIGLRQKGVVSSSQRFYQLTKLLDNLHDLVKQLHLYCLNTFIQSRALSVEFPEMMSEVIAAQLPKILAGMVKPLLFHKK
Procedure, shortened: (§1)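 Mammalian one-hybrid assay in HEK293T cells transiently co-transfected with a UAS-TK-Luc reporter, pRL-SV40 and a pGAL4 fusion of the receptor LBD (ERα, GR or PR). The read-out is luciferase, measuring antagonism at each receptor.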

[3] = target: T3, Estrogen receptor (Homo sapiens, UniProt P03372); test: Inhibition of ERalpha ligand binding domain expressed in HEK293T cells; type: cell-based, HEK-293T; procedure, shortened: as §1
T3 sequence (P03372 whole entry): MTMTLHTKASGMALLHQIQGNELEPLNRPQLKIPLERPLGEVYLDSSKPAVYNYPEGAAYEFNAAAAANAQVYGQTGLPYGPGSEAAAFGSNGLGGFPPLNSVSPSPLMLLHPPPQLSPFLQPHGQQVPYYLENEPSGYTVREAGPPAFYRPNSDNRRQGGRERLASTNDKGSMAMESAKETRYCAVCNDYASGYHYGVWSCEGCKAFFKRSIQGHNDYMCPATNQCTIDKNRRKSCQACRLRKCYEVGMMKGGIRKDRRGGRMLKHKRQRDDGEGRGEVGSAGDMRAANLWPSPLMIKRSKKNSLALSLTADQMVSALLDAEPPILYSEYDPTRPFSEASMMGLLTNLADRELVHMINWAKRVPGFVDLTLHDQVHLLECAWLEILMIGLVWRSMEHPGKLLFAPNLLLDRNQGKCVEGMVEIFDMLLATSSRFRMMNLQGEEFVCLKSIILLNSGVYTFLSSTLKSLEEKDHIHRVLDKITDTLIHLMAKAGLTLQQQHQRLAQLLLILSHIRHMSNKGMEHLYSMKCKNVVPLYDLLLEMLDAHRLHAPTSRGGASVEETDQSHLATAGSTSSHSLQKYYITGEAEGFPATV

[4] = target: T4, Glucocorticoid receptor (Homo sapiens, UniProt P04150); test: Inhibition of glucocorticoid receptor ligand binding domain expressed in HEK293T cells; type: cell-based; details: hek-293t; procedure, shortened: as §1
T4 sequence (P04150 whole entry): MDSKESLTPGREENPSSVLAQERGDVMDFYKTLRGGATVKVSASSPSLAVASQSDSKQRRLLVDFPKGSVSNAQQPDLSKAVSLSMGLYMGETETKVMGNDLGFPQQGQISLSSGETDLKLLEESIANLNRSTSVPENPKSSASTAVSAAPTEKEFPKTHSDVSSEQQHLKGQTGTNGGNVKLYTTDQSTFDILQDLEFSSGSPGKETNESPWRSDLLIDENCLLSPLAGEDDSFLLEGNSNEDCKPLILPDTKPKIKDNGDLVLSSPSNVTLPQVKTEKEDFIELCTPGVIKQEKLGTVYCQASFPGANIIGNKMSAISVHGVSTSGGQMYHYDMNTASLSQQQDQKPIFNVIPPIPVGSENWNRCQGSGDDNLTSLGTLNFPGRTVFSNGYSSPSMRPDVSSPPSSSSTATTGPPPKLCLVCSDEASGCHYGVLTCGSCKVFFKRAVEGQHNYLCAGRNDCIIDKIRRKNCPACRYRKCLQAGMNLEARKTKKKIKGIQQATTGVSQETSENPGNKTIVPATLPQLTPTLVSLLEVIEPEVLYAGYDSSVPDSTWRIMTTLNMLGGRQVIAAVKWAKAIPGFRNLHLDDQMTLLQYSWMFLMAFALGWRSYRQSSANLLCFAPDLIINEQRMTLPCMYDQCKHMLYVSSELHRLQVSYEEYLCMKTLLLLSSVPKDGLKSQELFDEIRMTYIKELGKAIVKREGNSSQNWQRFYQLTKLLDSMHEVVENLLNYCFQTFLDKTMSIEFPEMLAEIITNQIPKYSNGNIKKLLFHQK

| Compound | IC50 [1] | also measured |
| --- | --- | --- |
| C=CCCC[C@@H](C)OC(=O)c1c(CCC=C)cc(OC)cc1OC | Not Active | – |
| COc1cc2c(c(OC)c1)C(=O)O[C@H](C)CCC/C=C/CC2 | Not Active | – |
| COc1cc2c(c(OC)c1)C(=O)O[C@H](C)CCC/C=C\CC2 | – | IC50 ([1]; read-out: IC50): 16.6 µM |
| COc1cc2c(c(OC)c1)C(=O)O[C@H](C)CCCCCCC2 | Not Active | – |
| COc1cc(O)cc2c1C(=O)O[C@H](C)CCCCCCC2 | Not Active | – |
| C[C@@H]1CCCCCCCc2cc(O)cc(O)c2C(=O)O1 | – | IC50 ([1]; read-out: IC50): 8.93 µM |
| COc1cc(O)c2c(c1)CCCCCCC[C@@H](C)OC2=O | Not Active | – |
| CCOc1cc(O)c2c(c1)CCCCCCC[C@@H](C)OC2=O | Not Active | – |
| CCOc1cc2c(c(OCC)c1)C(=O)O[C@H](C)CCCCCCC2 | Not Active | – |
| CCCCOc1cc2c(c(OCCCC)c1)C(=O)O[C@H](C)CCCCCCC2 | Not Active | – |
| CCCOc1cc(O)c2c(c1)CCCCCCC[C@@H](C)OC2=O | Not Active | – |
| CCCOc1cc2c(c(OCCC)c1)C(=O)O[C@H](C)CCCCCCC2 | Not Active | – |
| C=CCOc1cc(O)c2c(c1)CCCCCCC[C@@H](C)OC2=O | Not Active | – |
| C=CCOc1cc2c(c(OCC=C)c1)C(=O)O[C@H](C)CCCCCCC2 | Not Active | – |
| C[C@@H]1CCCCCCCc2cc(OCc3ccccc3)cc(O)c2C(=O)O1 | Not Active | – |
| C[C@@H]1CCCCCCCc2cc(OCc3ccccc3)cc(OCc3ccccc3)c2C(=O)O1 | Not Active | – |
| C[C@@H]1CCCCCCCc2cc(OCc3ccc([N+](=O)[O-])cc3)cc(OCc3ccc([N+](=O)[O-])cc3)c2C(=O)O1 | Not Active | – |

| Compound | IC50 [1] | also measured |
| --- | --- | --- |
| CC(=O)Oc1cc2c(c(OC(C)=O)c1)C(=O)O[C@H](C)CCCCCCC2 | – | IC50 ([2]; hek-293t): Not Active; IC50 ([3]; read-out: IC50): 8.36 µM; IC50 [4]: Not Active; IC50 ([1]; read-out: IC50): 2.78 µM |
| CCC(=O)Oc1cc2c(c(OC(=O)CC)c1)C(=O)O[C@H](C)CCCCCCC2 | – | IC50 ([1]; read-out: IC50): 31.7 µM |
| CCCC(=O)Oc1cc2c(c(OC(=O)CCC)c1)C(=O)O[C@H](C)CCCCCCC2 | Not Active | – |
| CC(C)C(=O)Oc1cc2c(c(OC(=O)C(C)C)c1)C(=O)O[C@H](C)CCCCCCC2 | Not Active | – |
| C[C@@H]1CCCCCCCc2cc(OC(=O)c3ccc(Br)cc3)cc(OC(=O)c3ccc(Br)cc3)c2C(=O)O1 | Not Active | – |
| C[C@@H]1CCCCCCCc2cc(OC(=O)c3ccc(Cl)cc3)cc(OC(=O)c3ccc(Cl)cc3)c2C(=O)O1 | Not Active | – |
| Cc1ccc(S(=O)(=O)Oc2cc3c(c(OS(=O)(=O)c4ccc(C)cc4)c2)C(=O)O[C@H](C)CCCCCCC3)cc1 | – | IC50 ([1]; read-out: IC50): 6.51 µM |
| O=C1OCCCCCCCc2cc(O)cc(O)c21 | Not Active | – |
| CC(=O)Oc1cc2c(c(OC(C)=O)c1)C(=O)OCCCCCCC2 | – | IC50 ([2]; hek-293t): Not Active; IC50 ([3]; hek-293t): Not Active; IC50 [4]: Not Active; IC50 ([1]; read-out: IC50): 0.58 µM |
| O=C1OCCCCCCCCc2cc(O)cc(O)c21 | Not Active | – |
| CC(=O)Oc1cc2c(c(OC(C)=O)c1)C(=O)OCCCCCCCC2 | – | IC50 ([2]; hek-293t): Not Active; IC50 ([3]; hek-293t): Not Active; IC50 [4]: Not Active; IC50 ([1]; read-out: IC50): 1.11 µM |
| O=C1OCCCCCCCCCc2cc(O)cc(O)c21 | Not Active | – |
| CC(=O)Oc1cc2c(c(OC(C)=O)c1)C(=O)OCCCCCCCCC2 | – | IC50 ([2]; read-out: IC50): 3.06 µM; IC50 ([3]; hek-293t): Not Active; IC50 [4]: Not Active; IC50 ([1]; read-out: IC50): 0.82 µM |
| O=C1OCCCCCCCCCCc2cc(O)cc(O)c21 | Not Active | – |
| CC(=O)Oc1cc2c(c(OC(C)=O)c1)C(=O)OCCCCCCCCCC2 | – | IC50 ([2]; read-out: IC50): 3.22 µM; IC50 ([3]; read-out: IC50): > 10 µM; IC50 [4]: Not Active; IC50 ([1]; read-out: IC50): 2.9 µM |
| C[C@@H]1CCCCCCCc2cc(OC(=O)c3ccccc3)cc(OC(=O)c3ccccc3)c2C(=O)O1 | Not Active | – |
